# Screening data from PubChem BioAssay.
# The list is a sample of the results.
# HKDC1 act: HKDC1 hexokinase activators, primary screen, biochemical, fluorescence, uHTS; Q2TB90; hit rate 0.056% among 340,000; recombinant HKDC1, G6PDH/diaphorase resazurin fluorescence; hits give low values; activity change, negative = activation, % at 20 µM; AID 493187, 2011;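 active means activation of 40% or more at 20 µM, a change of -40% or lower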
#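 Material: in-house human HKDC1 enzyme, G6PDH and diaphorase coupling enzymes | Quantity: HKDC1 at 5 µg/mL final | Medium: Tris buffer at pH 8.0 containing MgCl2 | Compound dosing: 20 µM single dose | Schedule: 90 min reaction at room temperature, dark | Measured by: Resorufin fluorescence, 525/613 nm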
# An asterisk follows results filed as active.
SMILES,HKDC1 act
O=c1nc(/C=C/c2ccc(Cl)cc2Cl)cc(C(F)(F)F)[nH]1,35.1
Cn1ncnc2c(=O)n(C)c(=O)nc1-2,69.0
NC(=O)c1ccc(N=Cc2c(O)n(Cc3ccco3)c(=O)[nH]c2=O)cc1,36.2
CC[C@H](C)/C=C(C)/C=C/C1=CC2=C(Cl)C(=O)[C@](C)(OC(C)=O)C(=O)C2=CO1,58.9
CCN(CC)CCCNC(=O)c1c(O)c2ccccc2n(Cc2ccccc2)c1=O,83.3
CC(=NNC(=S)N1CC2CCC(CC2)C1)c1nccs1,-43.2*
COC(=O)C1=C(C(=O)OC)SC2(S1)C(C(=O)OC)=C(C(=O)OC)Sc1c2ssc1=O,-108.7*
O=C1C=CC(=O)C=C1,48.3
CCOC(=O)c1c(-n2c(C)cc(C=C3C(=O)NC(=S)NC3=O)c2C)sc2c1CCCC2,58.6
O=c1[nH]c(O)c(/C=C2/C=CC(c3cc(Cl)ccc3Cl)=N2)c(=O)[nH]1,40.4
N#CC(C#N)=Cc1ccc(C=C(C#N)C#N)cc1,37.6
Cc1ccc2c(C)c3ccc4ccccc4c3c[n+]2c1,-52.8*
Cc1ccc(OP2(=O)Nc3cc(C)c(C)cc3S2)cc1 (configuration not stated),-40.7*
O=C1NC(=S)N(c2ccc(F)cc2)C(=O)/C1=C\c1ccoc1,50.9
Cc1cc(O)c2c(c1)C(=O)C13C(=C2O)C(=O)[C@H]2[C@@H](O)[C@@H]1[C@H]1[C@H](O)[C@@H]3C(=O)C3=C(O)c4c(O)cc(C)cc4C(=O)C312 (some centres not stated),67.4
CCn1nc(-c2ccccc2)nc2c(=O)n(C)c(=O)nc1-2,-83.0*
Brc1ccc(C2N3CCCN23)cc1 (configuration not stated),-79.3*
O=C1CC=C2C3CC4N(CCC45c4cc(O)c(O)cc4N1C25)CC3=CCBr (configuration not stated),44.6
CCOC(=O)c1c(-n2c(C)cc(/C=C3\C(=O)NC(=O)N(C)C3=O)c2C)sc2c1CCCC2,51.2
